Assays:
Type in all cases: in vivo, human
healthy male subjects [1] = assay: NeuroCart test battery, overall pharmacodynamic effects; conditions: galantamine 16 mg oral; healthy elderly males
Outline: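 Double-blind study in healthy nonsmoking elderly men (cohorts 3–4, 12 on active drug). A single oral 16 mg dose was given at the same time as the other cohort treatments, with elderly double-placebo controls. Battery: N-back, Stroop, adaptive tracking, Bond–Lader VAS, pharmaco-EEG, eye movements, pupil size, body sway, face encoding/recognition and VVLT. Two baseline runs, then 1–6, 8 and 10 h post-dose. VVLT ran at 1 h 30 min only; face recognition predose and at 1 h 45 min. Analysis by mixed-model ANOVA with fixed factor treatment.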

healthy male subjects [2] = assay: Treatment emergent adverse events, single dose study; conditions: galantamine 16 mg oral
healthy male subjects [3] = assay: VAS nausea, single dose; conditions: healthy elderly males
[4] = Plasma pharmacokinetics after single intranasal dose of Gln-1062; conditions: for half-life / AUC(0-inf) / Cmax: male, human, inhaled or intranasal

In the case of `COc1ccc2c3c1O[C@H]1C[C@@H](O)C=C[C@@]31CCN(C)C2` [galantamine], the “pharmacodynamic effects compared with placebo” value (healthy male subjects [1]) is reported as “did not induce any measurable pharmacodynamic effects”, the “Cold sweat or hyperhidrosis, incidence” value (healthy male subjects [2]) is reported as 33.3% and the “Nausea, incidence” value (healthy male subjects [2]; healthy elderly males) is reported as 33.3%. For the same compound, the “Diarrhea, incidence” value (healthy male subjects [2]; healthy elderly subjects) was 8.3%, the “Vomiting, incidence” value (healthy male subjects [2]; healthy elderly subjects) was 41.7% and the “peak of nausea (VAS nausea), time after administration” value (healthy male subjects [3]) was 2 h. It also gave a half-life [4] of roughly 10 h, an AUC(0-inf) ([4]; 5.5 mg) of 268 ng·h/mL and a Cmax ([4]; 5.5 mg) of 17.6 ng/mL. The half-life ([4]; 5.5 mg) was 9.85 h, the AUC(0-inf) ([4]; 11 mg) was 367 ng·h/mL and the Cmax ([4]; 11 mg) was 27.7 ng/mL. It also gave a half-life ([4]; 11 mg) of 7.94 h, an AUC(0-inf) ([4]; 22 mg) of 799 ng·h/mL and a Cmax ([4]; 22 mg) of 46.5 ng/mL. It also gave a half-life ([4]; 22 mg) of 8.71 h, an AUC(0-inf) ([4]; 33 mg) of 1190 ng·h/mL and a Cmax ([4]; 33 mg) of 76.1 ng/mL. The half-life ([4]; 33 mg) was 9.24 h, the AUC(0-inf) ([4]; 44 mg) was 1530 ng·h/mL and the Cmax ([4]; 44 mg) was 74.7 ng/mL. For the same compound, the half-life ([4]; 44 mg) was 11.1 h and the “Tmax for galantamine after administration of Gln-1062” value ([4]; over the Gln-1062 intranasal dose levels) was 2.3 to 4.7 h.

— article PMC5644278 (Alzheimer's & Dementia : Translational Research & Clinical …, 2016)
